From ChEMBL document CHEMBL3576866, “Discovery of a Cyclic Boronic Acid β-Lactamase Inhibitor (RPX7009) with Utility vs Class A Serine Carbapenemases” (J Med Chem, 2015)
Converted amounts (≈) assume the structure as drawn. The source made the active and inactive calls. The calls are words filed in the database; no cut-off is given here.

Key:
[1] = biological target: Beta-lactamase (Klebsiella pneumoniae) (UniProt Q93LQ9); assay: Inhibition of Klebsiella pneumoniae KP1004 KPC 2 carbapenemase assessed as minimum concentration required to reduce biapenem MIC from […] ug/ml to 1 ug/mL by broth microdilution method
Beta-lactamase (Klebsiella pneumoniae), sequence (Q93LQ9 as listed by the source): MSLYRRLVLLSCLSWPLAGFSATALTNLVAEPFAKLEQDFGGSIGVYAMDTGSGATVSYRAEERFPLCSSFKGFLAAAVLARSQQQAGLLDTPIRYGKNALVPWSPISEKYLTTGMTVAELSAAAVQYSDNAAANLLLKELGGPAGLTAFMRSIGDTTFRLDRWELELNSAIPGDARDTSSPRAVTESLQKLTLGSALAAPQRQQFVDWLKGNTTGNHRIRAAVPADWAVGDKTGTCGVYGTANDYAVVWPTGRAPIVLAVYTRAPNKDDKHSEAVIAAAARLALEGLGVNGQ

[2] = system: Klebsiella pneumoniae; assay: Antibacterial activity against Klebsiella pneumoniae KP1004 by broth microdilution method; format: functional, organism-based
[3] = Inhibition of Escherichia coli recombinant P99 assessed as substrate nitrocefin degradation preincubated for 10 mins followed by substrate addition measured every 10 secs for 10 mins by spectrophotometric analysis
Method in brief: (§1)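 β-Lactamases purified from overexpressing recombinant E. coli. Enzyme preincubated with inhibitor at varying concentrations for 10 min at room temperature in 50 mM Na phosphate pH 7.0, 0.1 mg/mL BSA. Then 50 μM nitrocefin (final) added and cleavage read at 490 nm every 10 s for 10 min. Ki derived by the Waley method.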

[4] = Inhibition of Escherichia coli recombinant SHV-12 assessed as substrate nitrocefin degradation preincubated for 10 mins followed by substrate addition measured every 10 secs for 10 mins by spectrophotometric analysis; method in brief: as §1
[5] = Inhibition of Escherichia coli recombinant TEM-10 assessed as substrate nitrocefin degradation preincubated for 10 mins followed by substrate addition measured every 10 secs for 10 mins by spectrophotometric analysis; method in brief: as §1
[6] = Inhibition of Escherichia coli recombinant KPC-2 assessed as substrate nitrocefin degradation preincubated for 10 mins followed by substrate addition measured every 10 secs for 10 mins by spectrophotometric analysis; method in brief: as §1
[7] = Inhibition of Escherichia coli recombinant CTX-M-15 assessed as substrate nitrocefin degradation preincubated for 10 mins followed by substrate addition measured every 10 secs for 10 mins by spectrophotometric analysis; method in brief: as §1
[8] = Inhibition of Escherichia coli recombinant CMY-2 assessed as substrate nitrocefin degradation preincubated for 10 mins followed by substrate addition measured every 10 secs for 10 mins by spectrophotometric analysis; method in brief: as §1
[9] = system: Escherichia coli; assay: microbe, parasite or virus in culture; conditions: EC1008
[10] = system: Klebsiella pneumoniae; assay: microbe, parasite or virus in culture; conditions: KP1005
[11] = system: Escherichia coli; assay: microbe, parasite or virus in culture; conditions: EC1009
[12] = system: Klebsiella aerogenes; assay: microbe, parasite or virus in culture; conditions: EA1028
[13] = system: Klebsiella pneumoniae; assay: microbe, parasite or virus in culture; conditions: KP1009
[14] = system: Klebsiella pneumoniae; assay: microbe, parasite or virus in culture; conditions: KP1010
[15] = system: Klebsiella pneumoniae; assay: microbe, parasite or virus in culture; conditions: KP1011
[16] = system: Escherichia coli; assay: microbe, parasite or virus in culture; conditions: EC1011
[17] = system: Klebsiella oxytoca; assay: microbe, parasite or virus in culture; conditions: KX1001
[18] = system: Enterobacter cloacae; assay: Antibacterial activity against Enterobacter cloacae ECL1058 expressing KPC3/SHV-11/TEM-1 by broth microdilution method; format: functional
[19] = system: Klebsiella pneumoniae; assay: Antibacterial activity against Klebsiella pneumoniae KP1008 expressing KPC2 by broth microdilution method; format: functional
[20] = system: Klebsiella pneumoniae; assay: Antibacterial activity against Klebsiella pneumoniae KP1083 expressing KPC3/SHV-1/TEM-1 by broth microdilution method; format: functional
[21] = system: Klebsiella pneumoniae; assay: Antibacterial activity against Klebsiella pneumoniae KP1082 expressing KPC2/SHV-1 by broth microdilution method; format: functional
[22] = system: Klebsiella pneumoniae; assay: Antibacterial activity against Klebsiella pneumoniae KP1088 expressing KPC3/SHV-11/TEM-1 by broth microdilution method; format: functional
[23] = system: Escherichia coli; assay: microbe, parasite or virus in culture; conditions: EC1007
[24] = system: Klebsiella pneumoniae; assay: Antibacterial activity against Klebsiella pneumoniae KP1084 expressing KPC3/SHV-11/TEM-1 by broth microdilution method; format: functional
[25] = system: Klebsiella oxytoca; assay: Antibacterial activity against Klebsiella oxytoca KX1017 expressing KPC2/OXA2/SHV30 by broth microdilution method; format: functional
[26] = system: Klebsiella pneumoniae; assay: Antibacterial activity against Klebsiella pneumoniae KP1087 expressing KPC2/CTX-M-15/SHV-11/TEM-1 by broth microdilution method; format: functional
[27] = system: Klebsiella pneumoniae; assay: Antibacterial activity against Klebsiella pneumoniae KP1004 expressing KPC2/TEM1/SHV11 by broth microdilution method; format: functional
[28] = system: Klebsiella oxytoca; assay: Antibacterial activity against Klebsiella oxytoca KX1019 expressing KPC2/OXA2 by broth microdilution method; format: functional
[29] = Competitive inhibition of Escherichia coli RTEM-1

For `CC(=O)N[C@H]1CC[C@@H](CC(=O)O)OB1O`, the MEC [1] was 0.3 µg/mL and the Activity [2] was “inactive”.
`C[C@]1(Cn2ccnn2)[C@H](C(=O)O)N2C(=O)C[C@H]2S1(=O)=O` [TAZOBACTAM] gave a Ki [3] of 1.1 µM, a Ki [4] of 0.0004 µM and a Ki [5] of 0.005 µM. For the same compound, the Ki [6] was 1.6 µM, the Ki [7] was 0.001 µM and the Ki [8] was 0.71 µM.
`O=C(O)[C@H]1/C(=C/CO)O[C@@H]2CC(=O)N21` [CLAVULANIC ACID] gave a Ki [3] of 1110 µM, a Ki [4] of at most 0.039 µM and a Ki [5] of 0.02 µM. The Ki [6] was 41.2 µM, the Ki [7] was 0.027 µM and the Ki [8] was 845 µM.
In the case of `NCCSCC(=O)N[C@H]1CC[C@@H](CC(=O)O)OB1O`, the MEC [1] is reported as 0.3 µg/mL and the Activity [2] is reported as “inactive”.
With `CO/N=C(\C(=O)N[C@@H]1C(=O)N2C(C(=O)[O-])=C(C[N+]3(C)CCCC3)CS[C@H]12)c1csc(N)n1` the MIC [9] was over 64 µg/mL, the MIC [10] was 64 µg/mL (≈ 133 µM) and the MIC [11] was 8 µg/mL (≈ 16.6 µM). For the same compound, the MIC [12] was over 64 µg/mL, the MIC [13] was over 64 µg/mL and the MIC [14] was 2 µg/mL (≈ 4.16 µM). The MIC [15] was 64 µg/mL (≈ 133 µM), the MIC [16] was 8 µg/mL (≈ 16.6 µM) and the MIC [17] was 4 µg/mL (≈ 8.32 µM).
With `O=C(O)C[C@@H]1CC[C@H](NC(=O)Cc2cccnc2)B(O)O1` the MEC [1] was 0.15 µg/mL and the Activity [2] was “inactive”.
In the case of `O=C(O)C[C@@H]1CC[C@H](NC(=O)Cc2ccccn2)B(O)O1`, the MEC [1] is reported as 0.15 µg/mL and the Activity [2] is reported as “inactive”.
With `O=C(O)C[C@@H]1CC[C@H](NC(=O)c2ccccc2)B(O)O1` the MEC [1] was 0.3 µg/mL and the Activity [2] was “inactive”.
In the case of `O=C(O)C[C@@H]1CC[C@H](NC(=O)CCc2ccccc2)B(O)O1`, the MEC [1] is reported as 0.3 µg/mL and the Activity [2] is reported as “inactive”.
`C[C@@H](O)[C@H]1C(=O)N2C(C(=O)O)=C(SCCNC=N)C[C@H]12` [IMIPENEM ANHYDROUS] showed an MIC [18] of 8 µg/mL (≈ 26.7 µM), an MIC [19] of 4 µg/mL (≈ 13.4 µM) and an MIC [20] of 16 µg/mL (≈ 53.4 µM). For the same compound, the MIC [21] was 4 µg/mL (≈ 13.4 µM), the MIC [22] was 32 µg/mL (≈ 107 µM) and the MIC [23] was 8 µg/mL (≈ 26.7 µM). The MIC [24] was 64 µg/mL (≈ 214 µM), the MIC [25] was 8 µg/mL (≈ 26.7 µM) and the MIC [26] was 16 µg/mL (≈ 53.4 µM). It also gave an MIC [27] of 8 µg/mL (≈ 26.7 µM) and an MIC [28] of 4 µg/mL (≈ 13.4 µM).
For `O=C(O)C[C@@H]1CC[C@H](NC(=O)Cc2ccccc2)B(O)O1`, the MEC [1] was 0.15 µg/mL and the Activity [2] was “inactive”.
For `CC(=O)NC(Cc1cccc(C(=O)O)c1)B(O)O` (stereo unspecified), the Ki [29] was 0.11 µM.
With `Nc1nc(CC(=O)N[C@H]2CC[C@@H](CC(=O)O)OB2O)cs1` the MEC [1] was 0.61 µg/mL and the Activity [2] was “inactive”.
In the case of `O=C(O)C[C@@H]1CC[C@H](NC(=O)Cc2cccc(O)c2)B(O)O1`, the MEC [1] is reported as 1.25 µg/mL and the Activity [2] is reported as “inactive”.
